M4 antag: human M4 muscarinic receptor antagonists, primary screen, CHO cells, Fluo-8 calcium fluorescence; inhibition, % at 3 µM; CHO-hM4 cells, ACh EC80; Muscarinic acetylcholine receptor M4 (Homo sapiens), P08173; 360,000 compounds, 0.73% hits;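 active = inhibition above its plate's cutoff, the mean inhibition of sample wells plus 3 SD, cut at about 27% in these data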;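 note: 0% = acetylcholine EC80 with DMSO and 100% = DMSO without agonist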
Target sequence (P08173 whole entry, looked up): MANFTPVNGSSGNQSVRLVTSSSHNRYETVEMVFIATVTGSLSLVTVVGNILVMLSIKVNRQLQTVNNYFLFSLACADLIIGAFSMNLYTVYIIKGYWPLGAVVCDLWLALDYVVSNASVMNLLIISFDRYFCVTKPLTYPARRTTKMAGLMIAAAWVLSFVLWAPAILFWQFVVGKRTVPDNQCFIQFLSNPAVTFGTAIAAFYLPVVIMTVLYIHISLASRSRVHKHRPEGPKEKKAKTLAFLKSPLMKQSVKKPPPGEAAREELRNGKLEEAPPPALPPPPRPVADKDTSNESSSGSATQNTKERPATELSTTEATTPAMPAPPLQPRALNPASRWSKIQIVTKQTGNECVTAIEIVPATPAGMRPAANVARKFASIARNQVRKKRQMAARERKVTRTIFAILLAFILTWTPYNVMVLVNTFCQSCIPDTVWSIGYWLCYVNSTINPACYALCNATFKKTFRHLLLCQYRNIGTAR
CHRM4 PAM: human M4 muscarinic receptor positive allosteric modulators, primary screen, CHO-K1 cells, Fluo-8 calcium fluorescence | CHO-K1 hM4/Gqi5, ACh EC20; 0% = ACh EC20, 100% = maximal ACh | 360,000 compounds, 0.4% hits | Muscarinic acetylcholine receptor M4 (Homo sapiens), P08173 | activation, % at 3 µM;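 active = activation above its plate's cutoff, the mean activation of sample wells plus 3 SD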
CHRM4 agonist: human M4 muscarinic receptor agonists, primary screen, CHO-K1 cells, Fluo-8 calcium fluorescence | Muscarinic acetylcholine receptor M4 (Homo sapiens), P08173 | CHO-K1 hM4/Gqi5; vehicle 0%, full acetylcholine response 100% | activation, % at 3 µM | 360,000 compounds, 0.14% hits | AID 624127, 2012;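 active = activation above the run mean over all test wells plus 3 SD, cut at about 32% in these data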;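 note: peak over basal fluorescence ratio per well then scaled between controls; 0% = DMSO wells and 100% = acetylcholine at EC100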
M5 antag: human M5 muscarinic receptor antagonists, primary screen, CHO cells, Fluo-8 calcium fluorescence; Muscarinic acetylcholine receptor M5 (Homo sapiens), P08912; CHO-hM5 cells, ACh EC80; 360,000 compounds, 0.59% hits; inhibition, % at 3 µM;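 active = inhibition above a per-plate cutoff, the mean of that plate's test compounds plus 3 SD, cut at about 27% in these data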;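 note: 0% = acetylcholine EC80 with DMSO and 100% = DMSO without agonist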
CHRM5 agonist: human M5 muscarinic receptor agonists, primary screen, CHO-K1 cells, Fluo-8 calcium fluorescence; Muscarinic acetylcholine receptor M5 (Homo sapiens), P08912; CHO-K1 hM5 cells; 0% DMSO wells, 100% maximal acetylcholine response; activation, % at 3 µM; 360,000 compounds, 0.19% hits; AID 624037, 2012;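 active = activation above the run's mean over test compounds plus 3 SD, cut at about 23% in these data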;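 note: signal is peak over basal fluorescence ratio across the kinetic read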
CHRM5 PAM: human M5 muscarinic receptor positive allosteric modulators, primary screen, CHO-K1 cells, Fluo-8 calcium fluorescence. activation, % at 3 µM. Muscarinic acetylcholine receptor M5 (Homo sapiens), P08912. AID 624038, 2012. CHO-K1 hM5, ACh EC20 PAM; 0% = ACh EC20, 100% = ACh EC100. 360,000 compounds, 0.3% hits;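 active = activation above the run cutoff, the mean activation of all test compounds plus 3 SD, cut at about 18% in these data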
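Test system: CHO-K1 hM5 cells / Doses: single-point, 3 µM nominal / Times: Post-acetylcholine fluorescence recording 140 s / Technique: Fluo-8 calcium fluorescence / Measure: Max/basal fluorescence ratio as % of EC20–EC100 ACh window / Benchmarks: low control EC20 acetylcholine (0%), high control EC100 acetylcholine (100%) / Replicates: one well per compound, no replicates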
The depositor's hits bear a star; ! = a repeat was not active. Shown are actives, neighbours in structure and some others; about 1.8% of the full set was active somewhere.

CCOC(=O)/C(=C/C=C1\Sc2cc(OCC)c(OCC)cc2N1CC)C(C)=O was read as M4 antag 12, CHRM4 PAM -9, CHRM4 agonist 18, M5 antag 36*, CHRM5 agonist 147* and CHRM5 PAM -23.
`CC1CCc2c(nc3nc[nH]n3c2=O)C1` (stereo not given) gave M4 antag 9, CHRM4 PAM 14, CHRM4 agonist -1, M5 antag -9, CHRM5 agonist 2 and CHRM5 PAM 4.
For COc1ccc2c(c1)CCCC21NC(=O)N(CC(=O)NCc2cccs2)C1=O (stereo not given) the results were M4 antag -4, CHRM4 PAM 3, CHRM4 agonist 0, M5 antag 7, CHRM5 agonist -1 and CHRM5 PAM 4.
For O=C(COC(=O)c1ccccc1O)NCCc1c[nH]c2ccccc12 the results were M4 antag -1, CHRM4 PAM 2, CHRM4 agonist 5, M5 antag 12, CHRM5 agonist -2 and CHRM5 PAM -19.
Cc1cc(C)n2nc(SCCOc3ccccc3)nc2n1 was read as M4 antag -22, CHRM4 PAM 21*, CHRM4 agonist 2, M5 antag 5, CHRM5 agonist 1 and CHRM5 PAM 3.
For C=CCN(CC=C)C(=O)C1c2ccccc2Oc2ccccc21 the results were M4 antag -4, CHRM4 PAM 5, CHRM4 agonist -2, M5 antag -2, CHRM5 agonist -2 and CHRM5 PAM -1.
`O=c1[nH]c(SCc2ccc(OC(F)(F)F)cc2)nc2c1CCC2` gave M4 antag -8, CHRM4 PAM 10, CHRM4 agonist 0, M5 antag 4, CHRM5 agonist 0 and CHRM5 PAM -3.
`CN1CCN(S(=O)(=O)c2ccc(N3CCN(S(=O)(=O)/C=C/c4ccccc4)CC3)nc2)CC1` gave M4 antag 30*, CHRM4 PAM -14, CHRM4 agonist 2, M5 antag -6, CHRM5 agonist -12 and CHRM5 PAM -16.
O=C(Oc1cccc2c(OC(=O)N3CCOCC3)cccc12)N1CCOCC1 was read as M4 antag 14, CHRM4 PAM 8, CHRM4 agonist 0, M5 antag -6, CHRM5 agonist 1 and CHRM5 PAM 8.
Screening CCN(c1ccccc1)S(=O)(=O)c1ccc(Cl)c(C(=O)OCC(=O)c2[nH]c(C)c(C(C)=O)c2C)c1 returned M4 antag 28*, CHRM4 PAM -37, CHRM4 agonist 5, M5 antag 16, CHRM5 agonist -4 and CHRM5 PAM -17.
Screening CC1CCCC(C)N1C(=O)CN1C(=O)C(C)(C)Oc2ccc(C(=O)NC3CCCC3)cc21 (stereo not given) returned M4 antag 26*, CHRM4 PAM 2, CHRM4 agonist 4, M5 antag 10, CHRM5 agonist 3 and CHRM5 PAM -6.
Screening CCCCCCCCCCOC(=O)Cn1c(COc2ccc(Cl)cc2)[n+](C)c2ccccc21 returned M4 antag 18, CHRM4 PAM -13, CHRM4 agonist 6, M5 antag 21, CHRM5 agonist -8 and CHRM5 PAM -15.
O=C(NCc1ccc(F)cc1F)[C@@H]1CCCN1C(=O)[C@@H]1CCCN1 was read as M4 antag -5, CHRM4 PAM 4, CHRM4 agonist 0, M5 antag -5, CHRM5 agonist 2 and CHRM5 PAM -1.
Screening CCC(C)Sc1cc(-c2nc3ccc(C)cn3c2NCc2ccccc2)ccc1OC (stereo not given) returned M4 antag 72*, CHRM4 PAM -13, CHRM4 agonist 15, M5 antag 29*!, CHRM5 agonist -2 and CHRM5 PAM -39.
`FC(F)(F)c1nc2ccccc2[nH]1` gave M4 antag 10, CHRM4 PAM 15*, CHRM4 agonist 0, M5 antag 11, CHRM5 agonist 0 and CHRM5 PAM 4.
Screening O=C(Nc1ccccc1Cl)c1cc(S(=O)(=O)N2CCCC(C(=O)O)C2)ccc1F (stereo not given) returned M4 antag -18, CHRM4 PAM 51*, CHRM4 agonist -1, M5 antag 4, CHRM5 agonist 2 and CHRM5 PAM -3.
`COc1ccc(C)cc1NC(=O)CCNC(=O)Cn1cnc2ccccc2c1=O` gave M4 antag -18, CHRM4 PAM 10, CHRM4 agonist 1, M5 antag 14, CHRM5 agonist -3 and CHRM5 PAM 5.
Screening c1ccc2c(c1)Cn1nnnc1-2 returned M4 antag 4, CHRM4 PAM 12, CHRM4 agonist 0, M5 antag -8, CHRM5 agonist 1 and CHRM5 PAM 18*.
Screening COc1ccc2sc(-c3ccc(S(C)(=O)=O)cc3)c(C(=O)NCCc3c[nH]c4ccccc34)c2c1 returned M4 antag 34*, CHRM4 PAM -11, CHRM4 agonist 24, M5 antag 23, CHRM5 agonist 2 and CHRM5 PAM -35.
For O=C(CN1CCN(c2ccc([N+](=O)[O-])cc2)CC1)c1ccccc1 the results were M4 antag 29*, CHRM4 PAM -16, CHRM4 agonist 2, M5 antag 9, CHRM5 agonist -3 and CHRM5 PAM -4.
`COC(=O)c1ccc(Cn2nc(-c3ccc(C)cc3)ccc2=O)cc1` gave M4 antag 7, CHRM4 PAM -4, CHRM4 agonist 1, M5 antag 7, CHRM5 agonist 0 and CHRM5 PAM -1.
`CC1CCN(CCc2nc3cc(NC(=O)C(C)C)ccc3n2C)CC1` gave M4 antag 58*, CHRM4 PAM -16, CHRM4 agonist 0, M5 antag 69*, CHRM5 agonist -7 and CHRM5 PAM -17.
For COc1cc(C(=O)C(=O)N2CCN(c3ccccc3)CC2)cc2ccccc12 the results were M4 antag -18, CHRM4 PAM 4, CHRM4 agonist 5, M5 antag -19, CHRM5 agonist 0 and CHRM5 PAM 18*.
For Cc1cc2ccccc2n1CCNCc1c(C(=O)N2CCOCC2)nc2ccccn12 the results were M4 antag 25, CHRM4 PAM -17, CHRM4 agonist 30, M5 antag 75*, CHRM5 agonist 245* and CHRM5 PAM -6.
For N#CCCN(C(=O)COC(=O)C1CCN(S(=O)(=O)c2ccccc2C(F)(F)F)CC1)c1ccccc1 the results were M4 antag 1, CHRM4 PAM -6, CHRM4 agonist 7, M5 antag 12, CHRM5 agonist 3 and CHRM5 PAM -9.

Screening data from PubChem BioAssay.
